ChEMBL document CHEMBL5154945, “Discovery and Optimization of Pyrrolopyrimidine Derivatives as Selective Disruptors of the Perinucleolar Compartment, a Marker of Tumor Progression toward Metastasis” (J Med Chem, 2022)

How the values were obtained:
PC-3M [1] = test: Inhibition of cell migration at human PC-3M cells measured after 5 days by Hoechst 33342 staining based microscopic method; type: functional; settings: 120 h
PC-3M [2] = test: Antiproliferative activity against human PC-3M cells expressing PTB/GFP fusion protein assessed as cell growth inhibition at < 100 nM and measured every four hrs for 130 hrs by IncuCyte zoom live cell analysis; type: functional, cell-based; settings: DDE = dose-dependent effect
Procedure, shortened: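 PC3M cells stably expressing GFP-PTB, grown in DMEM with 10% FBS and 1% penicillin/streptomycin, seeded at 1.25×10^4 cells/ml in 384-well plates and left overnight at 37 °C, 5% CO2. Compound added in DMEM to give 11 final concentrations from 10 nM to 20 μM. Brightfield images were taken every 4 h for about 130 h and scored as percent confluence.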

PC-3M [3] = test: Cytotoxicity against human PC-3M cells expressing PTB/GFP fusion protein assessed as reduction in ATP level at 20 uM and measured after 24 to 48 hrs by ATPlite luminescence assay; type: toxicity, cell-based; settings: time 24-48 hrs
PC-3M [4] = test: Antiproliferative activity against human PC-3M cells expressing PTB/GFP fusion protein assessed as reduction of nucleolar volume at 1 to 30 uM measured after 24 hrs by Nucleolar-id Green Detection based confocal microscopic analysis; type: functional, cell-based; settings: dose 1-30 µM, DDE = dose-dependent effect
Procedure, shortened: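 PC-3M cells grown in RPMI 1640 with 10% FBS and penicillin/streptomycin, trypsinized at 70% confluence, and seeded at 2×10^5 cells/mL overnight at 37 °C, 5% CO₂. Medium replaced with compound or 1% DMSO for 24 h. Nucleoli stained with Nucleolar-ID Green and nuclei with Hoechst 33342, then imaged by confocal microscopy. Bright green objects in three images per condition normalized to nuclei count; vehicle set to 100.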

CCRF-CEM = test: Anticancer activity against human CCRF-CEM cells assessed as cell growth inhibition; type: functional, cell-based; settings: dose 1-100 µM, DDE = dose-dependent effect
HL-60(TB) = test: Anticancer activity against human HL-60(TB) cells assessed as cell growth inhibition; type: functional, cell-based; settings: dose 1-100 µM, DDE = dose-dependent effect
K562 = test: Anticancer activity against human K562 cells assessed as cell growth inhibition; type: functional, cell-based; settings: dose 1-100 µM, DDE = dose-dependent effect
MOLT-4 = test: Anticancer activity against human MOLT-4 cells assessed as cell growth inhibition; type: functional, cell-based; settings: dose 1-100 µM, DDE = dose-dependent effect
RPMI-8226 = test: Anticancer activity against human RPMI-8226 cells assessed as cell growth inhibition; type: functional, cell-based; settings: dose 1-100 µM, DDE = dose-dependent effect
SR = test: Anticancer activity against human SR cells assessed as cell growth inhibition; type: functional, cell-based; settings: dose 1-100 µM, DDE = dose-dependent effect
A549 = test: Anticancer activity against human A549 cells assessed as cell growth inhibition; type: functional, cell-based; settings: dose 1-100 µM, DDE = dose-dependent effect
EKVX = test: Anticancer activity against human EKVX cells assessed as cell growth inhibition; type: functional, cell-based; settings: dose 1-100 µM, DDE = dose-dependent effect
HOP-62 = test: Anticancer activity against human HOP-62 cells assessed as cell growth inhibition; type: functional, cell-based; settings: dose 1-100 µM, DDE = dose-dependent effect
NCI-H226 = test: Anticancer activity against human NCI-H226 cells assessed as cell growth inhibition; type: functional, cell-based; settings: dose 1-100 µM, DDE = dose-dependent effect
NCI-H23 = test: Anticancer activity against human NCI-H23 cells assessed as cell growth inhibition; type: functional, cell-based; settings: dose 1-100 µM, DDE = dose-dependent effect
NCI-H322M = test: Anticancer activity against human NCI-H322M cells assessed as cell growth inhibition; type: functional, cell-based; settings: dose 1-100 µM, DDE = dose-dependent effect
NCI-H460 = test: Anticancer activity against human NCI-H460 cells assessed as cell growth inhibition; type: functional, cell-based; settings: dose 1-100 µM, DDE = dose-dependent effect
NCI-H522 = test: Anticancer activity against human NCI-H522 cells assessed as cell growth inhibition; type: functional, cell-based; settings: dose 1-100 µM, DDE = dose-dependent effect
COLO 205 = test: Anticancer activity against human COLO 205 cells assessed as cell growth inhibition; type: functional, cell-based; settings: dose 1-100 µM, DDE = dose-dependent effect
HCC 2998 = test: Anticancer activity against human HCC 2998 cells assessed as cell growth inhibition; type: functional, cell-based; settings: dose 1-100 µM, DDE = dose-dependent effect
HCT-116 = test: Anticancer activity against human HCT-116 cells assessed as cell growth inhibition; type: functional, cell-based; settings: dose 1-100 µM, DDE = dose-dependent effect
HCT-15 = test: Anticancer activity against human HCT-15 cells assessed as cell growth inhibition; type: functional, cell-based; settings: dose 1-100 µM, DDE = dose-dependent effect
HT-29 = test: Anticancer activity against human HT-29 cells assessed as cell growth inhibition; type: functional, cell-based; settings: dose 1-100 µM, DDE = dose-dependent effect
KM12 = test: Anticancer activity against human KM12 cells assessed as cell growth inhibition; type: functional, cell-based; settings: dose 1-100 µM, DDE = dose-dependent effect
SW-620 = test: Anticancer activity against human SW-620 cells assessed as cell growth inhibition; type: functional, cell-based; settings: dose 1-100 µM, DDE = dose-dependent effect
SF-268 = test: Anticancer activity against human SF-268 cells assessed as cell growth inhibition; type: functional, cell-based; settings: dose 1-100 µM, DDE = dose-dependent effect
SF-295 = test: Anticancer activity against human SF-295 cells assessed as cell growth inhibition; type: functional, cell-based; settings: dose 1-100 µM, DDE = dose-dependent effect
SF-539 = test: Anticancer activity against human SF-539 cells assessed as cell growth inhibition; type: functional, cell-based; settings: dose 1-100 µM, DDE = dose-dependent effect
SNB-19 = test: Anticancer activity against human SNB-19 cells assessed as cell growth inhibition; type: functional, cell-based; settings: dose 1-100 µM, DDE = dose-dependent effect
SNB-75 = test: Anticancer activity against human SNB-75 cells assessed as cell growth inhibition; type: functional, cell-based; settings: dose 1-100 µM, DDE = dose-dependent effect
U-251 = test: Anticancer activity against human U-251 cells assessed as cell growth inhibition; type: functional, cell-based; settings: dose 1-100 µM, DDE = dose-dependent effect
LOX IMVI = test: Anticancer activity against human LOX IMVI cells assessed as cell growth inhibition; type: functional, cell-based; settings: dose 1-100 µM, DDE = dose-dependent effect
Malme-3M = test: Anticancer activity against human Malme-3M cells assessed as cell growth inhibition; type: functional, cell-based; settings: dose 1-100 µM, DDE = dose-dependent effect
M14 = test: Anticancer activity against human M14 cells assessed as cell growth inhibition; type: functional, cell-based; settings: dose 1-100 µM, DDE = dose-dependent effect
MDA-MB-435 = test: Anticancer activity against human MDA-MB-435 cells assessed as cell growth inhibition; type: functional, cell-based; settings: dose 1-100 µM, DDE = dose-dependent effect
SK-MEL-2 = test: Anticancer activity against human SK-MEL-2 cells assessed as cell growth inhibition; type: functional, cell-based; settings: dose 1-100 µM, DDE = dose-dependent effect
SK-MEL-28 = test: Anticancer activity against human SK-MEL-28 cells assessed as cell growth inhibition; type: functional, cell-based; settings: dose 1-100 µM, DDE = dose-dependent effect
SK-MEL-5 = test: Anticancer activity against human SK-MEL-5 cells assessed as cell growth inhibition; type: functional, cell-based; settings: dose 1-100 µM, DDE = dose-dependent effect
UACC-257 = test: Anticancer activity against human UACC-257 cells assessed as cell growth inhibition; type: functional, cell-based; settings: dose 1-100 µM, DDE = dose-dependent effect
UACC-62 = test: Anticancer activity against human UACC-62 cells assessed as cell growth inhibition; type: functional, cell-based; settings: dose 1-100 µM, DDE = dose-dependent effect
IGROV-1 = test: Anticancer activity against human IGROV-1 cells assessed as cell growth inhibition; type: functional, cell-based; settings: dose 1-100 µM, DDE = dose-dependent effect
OVCAR-3 = test: Anticancer activity against human OVCAR-3 cells assessed as cell growth inhibition; type: functional, cell-based; settings: dose 1-100 µM, DDE = dose-dependent effect
OVCAR-4 = test: Anticancer activity against human OVCAR-4 cells assessed as cell growth inhibition; type: functional, cell-based; settings: dose 1-100 µM, DDE = dose-dependent effect
OVCAR-5 = test: Anticancer activity against human OVCAR-5 cells assessed as cell growth inhibition; type: functional, cell-based; settings: dose 1-100 µM, DDE = dose-dependent effect
OVCAR-8 = test: Anticancer activity against human OVCAR-8 cells assessed as cell growth inhibition; type: functional, cell-based; settings: dose 1-100 µM, DDE = dose-dependent effect
NCI/ADR-RES = test: Anticancer activity against human NCI/ADR-RES cells assessed as cell growth inhibition; type: functional, cell-based; settings: dose 1-100 µM, DDE = dose-dependent effect
SK-OV-3 = test: Anticancer activity against human SK-OV-3 cells assessed as cell growth inhibition; type: functional, cell-based; settings: dose 1-100 µM, DDE = dose-dependent effect
786-0 = test: Anticancer activity against human 786-0 cells assessed as cell growth inhibition; type: functional, cell-based; settings: dose 1-100 µM, DDE = dose-dependent effect
A498 = test: Anticancer activity against human A498 cells assessed as cell growth inhibition; type: functional, cell-based; settings: dose 1-100 µM, DDE = dose-dependent effect
ACHN = test: Anticancer activity against human ACHN cells assessed as cell growth inhibition; type: functional, cell-based; settings: dose 1-100 µM, DDE = dose-dependent effect
CAKI-1 = test: Anticancer activity against human CAKI-1 cells assessed as cell growth inhibition; type: functional, cell-based; settings: dose 1-100 µM, DDE = dose-dependent effect
RXF 393 = test: Anticancer activity against human RXF 393 cells assessed as cell growth inhibition; type: functional, cell-based; settings: dose 1-100 µM, DDE = dose-dependent effect
SN12C = test: Anticancer activity against human SN12C cells assessed as cell growth inhibition; type: functional, cell-based; settings: dose 1-100 µM, DDE = dose-dependent effect
TK-10 = test: Anticancer activity against human TK-10 cells assessed as cell growth inhibition; type: functional, cell-based; settings: dose 1-100 µM, DDE = dose-dependent effect
UO-31 = test: Anticancer activity against human UO-31 cells assessed as cell growth inhibition; type: functional, cell-based; settings: dose 1-100 µM, DDE = dose-dependent effect
PC-3 = test: Anticancer activity against human PC-3 cells assessed as cell growth inhibition; type: functional, cell-based; settings: dose 1-100 µM, DDE = dose-dependent effect
DU-145 = test: Anticancer activity against human DU-145 cells assessed as cell growth inhibition; type: functional, cell-based; settings: dose 1-100 µM, DDE = dose-dependent effect
MCF7 = test: Anticancer activity against human MCF7 cells assessed as cell growth inhibition; type: functional, cell-based; settings: dose 1-100 µM, DDE = dose-dependent effect
MDA-MB-231 = test: Anticancer activity against human MDA-MB-231 cells assessed as cell growth inhibition; type: functional, cell-based; settings: dose 1-100 µM, DDE = dose-dependent effect
Hs-578T = test: Anticancer activity against human Hs-578T cells assessed as cell growth inhibition; type: functional, cell-based; settings: dose 1-100 µM, DDE = dose-dependent effect
BT-549 = test: Anticancer activity against human BT-549 cells assessed as cell growth inhibition; type: functional, cell-based; settings: dose 1-100 µM, DDE = dose-dependent effect
T47D = test: Anticancer activity against human T47D cells assessed as cell growth inhibition; type: functional, cell-based; settings: dose 1-100 µM, DDE = dose-dependent effect
MDA-MB-468 = test: Anticancer activity against human MDA-MB-468 cells assessed as cell growth inhibition; type: functional, cell-based; settings: dose 1-100 µM, DDE = dose-dependent effect

O=C(Nc1cccnc1)c1cccs1
AC50 (PC-3M [1]): 1.98 µM

N=c1c2c(-c3ccccc3)c(-c3ccccc3)n(Cc3ccccc3)c2ncn1CCCO
Activity (PC-3M [2]): Dde | Activity (PC-3M [3]): Toxic | Activity (PC-3M [4]): Dde | Activity (CCRF-CEM): Dde | Activity (HL-60(TB)): Dde | Activity (K562): Dde | Activity (MOLT-4): Dde | Activity (RPMI-8226): Dde | Activity (SR): Dde | Activity (A549): Dde | Activity (EKVX): Dde | Activity (HOP-62): Dde | Activity (NCI-H226): Dde | Activity (NCI-H23): Dde | Activity (NCI-H322M): Dde | Activity (NCI-H460): Dde | Activity (NCI-H522): Dde | Activity (COLO 205): Dde | Activity (HCC 2998): Dde | Activity (HCT-116): Dde | Activity (HCT-15): Dde | Activity (HT-29): Dde | Activity (KM12): Dde | Activity (SW-620): Dde | Activity (SF-268): Dde | Activity (SF-295): Dde | Activity (SF-539): Dde | Activity (SNB-19): Dde | Activity (SNB-75): Dde | Activity (U-251): Dde | Activity (LOX IMVI): Dde | Activity (Malme-3M): Dde | Activity (M14): Dde | Activity (MDA-MB-435): Dde | Activity (SK-MEL-2): Dde | Activity (SK-MEL-28): Dde | Activity (SK-MEL-5): Dde | Activity (UACC-257): Dde | Activity (UACC-62): Dde | Activity (IGROV-1): Dde | Activity (OVCAR-3): Dde | Activity (OVCAR-4): Dde | Activity (OVCAR-5): Dde | Activity (OVCAR-8): Dde | Activity (NCI/ADR-RES): Dde | Activity (SK-OV-3): Dde | Activity (786-0): Dde | Activity (A498): Dde | Activity (ACHN): Dde | Activity (CAKI-1): Dde | Activity (RXF 393): Dde | Activity (SN12C): Dde | Activity (TK-10): Dde | Activity (UO-31): Dde | Activity (PC-3): Dde | Activity (DU-145): Dde | Activity (MCF7): Dde | Activity (MDA-MB-231): Dde | Activity (Hs-578T): Dde | Activity (BT-549): Dde | Activity (T47D): Dde | Activity (MDA-MB-468): Dde
